Measurements taken from publication PMC11892687 (Bioorganic & medicinal chemistry letters, 2017).

Tests used:
HCT116 cells = assay: FACS cell cycle analysis in HCT116 cells; format: cell-based, human; conditions: 48 h, 500 nM compound
Jurkat cells = assay: Anti-proliferative activity in Jurkat cells; format: cell-based; conditions: Homo sapiens, read-out: IC50 (cytotoxic, anti-proliferative activity)
[1] = system: panel of 468 human wild-type and mutant kinases; assay: KINOMEscan kinase profiling, panel of 468 kinases; format: binding; conditions: KINOMEscan at 1 μM compound concentration
LRRK2 = LRRK2 (Homo sapiens, UniProt Q5S007); assay: Biochemical assay LRRK2
Sequence of LRRK2 (Q5S007 whole entry, species assumed): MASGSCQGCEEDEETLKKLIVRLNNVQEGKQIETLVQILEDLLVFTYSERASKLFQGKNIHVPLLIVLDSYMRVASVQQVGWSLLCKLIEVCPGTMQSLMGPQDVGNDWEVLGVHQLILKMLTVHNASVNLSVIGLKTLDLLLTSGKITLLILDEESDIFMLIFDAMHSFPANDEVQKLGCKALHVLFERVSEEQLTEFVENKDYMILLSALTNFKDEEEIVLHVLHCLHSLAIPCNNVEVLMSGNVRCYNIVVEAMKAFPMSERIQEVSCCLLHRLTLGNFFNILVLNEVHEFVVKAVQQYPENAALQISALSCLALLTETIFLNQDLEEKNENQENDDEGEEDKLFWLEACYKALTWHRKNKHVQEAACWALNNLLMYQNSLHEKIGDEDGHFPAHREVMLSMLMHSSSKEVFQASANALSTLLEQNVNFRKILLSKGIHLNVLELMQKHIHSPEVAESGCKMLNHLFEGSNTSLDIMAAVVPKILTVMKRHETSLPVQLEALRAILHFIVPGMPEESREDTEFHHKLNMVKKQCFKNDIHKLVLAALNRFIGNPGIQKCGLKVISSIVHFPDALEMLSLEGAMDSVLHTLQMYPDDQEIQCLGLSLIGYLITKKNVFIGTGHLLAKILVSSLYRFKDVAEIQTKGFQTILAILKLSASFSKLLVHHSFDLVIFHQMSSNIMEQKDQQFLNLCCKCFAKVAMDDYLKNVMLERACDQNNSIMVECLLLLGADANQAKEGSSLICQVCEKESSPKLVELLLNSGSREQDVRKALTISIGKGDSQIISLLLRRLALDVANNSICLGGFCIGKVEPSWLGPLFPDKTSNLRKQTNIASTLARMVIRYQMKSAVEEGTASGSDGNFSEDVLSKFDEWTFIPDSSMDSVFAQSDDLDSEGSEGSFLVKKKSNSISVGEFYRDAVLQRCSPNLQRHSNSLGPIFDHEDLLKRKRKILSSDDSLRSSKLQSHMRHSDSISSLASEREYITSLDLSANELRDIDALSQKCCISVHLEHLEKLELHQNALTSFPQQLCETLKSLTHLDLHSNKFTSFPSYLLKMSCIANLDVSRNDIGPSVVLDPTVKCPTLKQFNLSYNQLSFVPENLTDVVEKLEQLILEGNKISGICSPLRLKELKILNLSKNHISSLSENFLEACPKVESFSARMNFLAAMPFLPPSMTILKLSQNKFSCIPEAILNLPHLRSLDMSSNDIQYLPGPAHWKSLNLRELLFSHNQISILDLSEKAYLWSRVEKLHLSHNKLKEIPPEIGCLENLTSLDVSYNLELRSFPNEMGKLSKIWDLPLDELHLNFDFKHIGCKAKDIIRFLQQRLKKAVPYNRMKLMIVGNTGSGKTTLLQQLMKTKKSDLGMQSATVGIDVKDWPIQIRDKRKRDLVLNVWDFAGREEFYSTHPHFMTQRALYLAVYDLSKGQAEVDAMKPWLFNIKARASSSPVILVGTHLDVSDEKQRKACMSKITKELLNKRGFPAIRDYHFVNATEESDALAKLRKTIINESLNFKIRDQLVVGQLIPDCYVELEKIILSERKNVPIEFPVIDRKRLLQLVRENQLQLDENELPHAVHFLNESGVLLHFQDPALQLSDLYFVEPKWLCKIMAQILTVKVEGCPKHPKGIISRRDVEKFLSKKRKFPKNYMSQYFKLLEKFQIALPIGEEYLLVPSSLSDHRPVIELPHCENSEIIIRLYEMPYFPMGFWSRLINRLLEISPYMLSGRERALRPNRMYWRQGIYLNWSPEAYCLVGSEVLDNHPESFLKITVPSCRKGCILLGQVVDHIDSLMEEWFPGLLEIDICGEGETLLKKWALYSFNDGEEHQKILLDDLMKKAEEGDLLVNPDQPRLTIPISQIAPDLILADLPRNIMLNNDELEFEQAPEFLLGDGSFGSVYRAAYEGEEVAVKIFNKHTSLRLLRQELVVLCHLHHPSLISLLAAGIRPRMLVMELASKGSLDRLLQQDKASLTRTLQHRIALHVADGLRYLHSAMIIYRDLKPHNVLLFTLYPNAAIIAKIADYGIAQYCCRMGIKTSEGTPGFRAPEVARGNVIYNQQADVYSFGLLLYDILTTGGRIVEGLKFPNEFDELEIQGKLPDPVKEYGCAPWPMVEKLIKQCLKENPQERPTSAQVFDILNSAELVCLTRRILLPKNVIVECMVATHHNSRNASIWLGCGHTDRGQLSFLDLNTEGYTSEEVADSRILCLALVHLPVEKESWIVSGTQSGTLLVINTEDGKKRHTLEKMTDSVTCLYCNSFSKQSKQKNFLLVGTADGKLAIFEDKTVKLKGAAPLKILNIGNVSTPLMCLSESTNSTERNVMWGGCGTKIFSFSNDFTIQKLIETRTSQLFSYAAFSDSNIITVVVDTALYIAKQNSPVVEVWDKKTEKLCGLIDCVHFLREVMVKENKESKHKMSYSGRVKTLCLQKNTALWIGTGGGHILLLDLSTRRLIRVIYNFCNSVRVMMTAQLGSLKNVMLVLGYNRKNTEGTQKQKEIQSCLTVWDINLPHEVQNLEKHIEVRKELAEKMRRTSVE

BRD4 = BRD4 (Homo sapiens, UniProt O60885); assay: Biochemical assay BRD4
[2] = target: T1, recombinant purified Aurora A protein (Homo sapiens, UniProt O14965); assay: LC-MS/MS covalent labeling of recombinant Aurora A; format: binding; conditions: compound at 10 fold excess with recombinant purified Aurora A
T1 sequence (O14965 1-403): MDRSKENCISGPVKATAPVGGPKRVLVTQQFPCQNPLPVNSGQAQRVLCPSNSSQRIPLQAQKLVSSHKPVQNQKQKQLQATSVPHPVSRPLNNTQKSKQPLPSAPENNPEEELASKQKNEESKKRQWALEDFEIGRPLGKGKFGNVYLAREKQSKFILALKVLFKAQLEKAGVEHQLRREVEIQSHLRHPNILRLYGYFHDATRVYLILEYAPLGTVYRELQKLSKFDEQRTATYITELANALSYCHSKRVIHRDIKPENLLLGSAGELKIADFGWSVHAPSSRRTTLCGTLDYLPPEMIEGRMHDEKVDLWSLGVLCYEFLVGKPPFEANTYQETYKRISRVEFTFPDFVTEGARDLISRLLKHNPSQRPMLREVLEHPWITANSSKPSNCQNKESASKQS

HEK293 = assay: Cell Titer Glo cell viability assay HEK293; format: cell-based; conditions: Homo sapiens, HEK293, 72 h, read-out: HEK293 IC50
Method in brief: (§1)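 Cells from a human cancer line panel were treated with the test compound across a dose-response series.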

PC3 = assay: Cell Titer Glo cell viability assay PC3; format: cell-based; conditions: Homo sapiens, PC-3, 72 h, read-out: PC3 IC50
Method in brief: as §1

ABL1 Y253F = ABL1 Y253F (Homo sapiens, UniProt P00519, Y253F); assay: Biochemical kinase assay ABL1 Y253F
HCT116 = assay: Cell Titer Glo cell viability assay HCT116; format: cell-based; conditions: Homo sapiens, HCT-116, 72 h, read-out: HCT116 IC50
Method in brief: as §1

| IC50 (ABL1 Y253F) | IC50 (HCT116) | SMILES | effect on cell cycle (FACS) (HCT116 cells) | IC50 (Jurkat cells) | kinome-wide selectivity [1] | activity against LRRK2 (LRRK2) | activity against BRD4 (BRD4) | labeling of Aurora A by LC-MS/MS [2] | IC50 (HEK293) | IC50 (PC3) |
| --- | --- | --- | --- | --- | --- | --- | --- | --- | --- | --- |
| – | – | CCOC(=O)c1[nH]cc2c1NC1=C(C(=O)CCC1)[C@H]2c1cccc(Oc2nc3ccccc3[nH]2)c1 [SAR156497, reference compound] | failed cytokinesis and accumulation of cells that contain 4N DNA (polyploidy) | – | – | – | – | – | – | – |
| – | – | C=CC(=O)Nc1ccc(C(=O)Nc2ccc(Nc3ncc4c(n3)N(C)c3ccc(C)cc3C(=O)N4C)cc2)cc1 [compound 1] | failed cytokinesis and accumulation of cells that contain 4N DNA (polyploidy) | 370 nM | exclusively on-target activity | inactive | inactive | no labeling | 250 ± 48 nM | 990 ± 1500 nM |
| > 10000 nM | ~100 nM | CCC(=O)Nc1ccc(C(=O)Nc2ccc(Nc3ncc4c(n3)N(C)c3ccc(C)cc3C(=O)N4C)cc2)cc1 [compound 2] | – | – | – | inactive | inactive | – | ~100 nM | ~100 nM |
